Source: PubChem (Sanford-Burnham Center for Chemical Genomics)
Shown are actives, neighbours in structure and some others; about 0.77% of the full set was active somewhere.
hIAP inh: blocks human intestinal alkaline phosphatase; actives 0.12% (n = 330,000); inhibition, % at 10 µM; AID 2544; P09923; purified IAP, CDP-Star luminescence, 30 min;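 active = inhibition reaching a set limit with compound at 10 µM in the primary screen, cut at about 35% in these data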
Target sequence (P09923 whole entry, looked up): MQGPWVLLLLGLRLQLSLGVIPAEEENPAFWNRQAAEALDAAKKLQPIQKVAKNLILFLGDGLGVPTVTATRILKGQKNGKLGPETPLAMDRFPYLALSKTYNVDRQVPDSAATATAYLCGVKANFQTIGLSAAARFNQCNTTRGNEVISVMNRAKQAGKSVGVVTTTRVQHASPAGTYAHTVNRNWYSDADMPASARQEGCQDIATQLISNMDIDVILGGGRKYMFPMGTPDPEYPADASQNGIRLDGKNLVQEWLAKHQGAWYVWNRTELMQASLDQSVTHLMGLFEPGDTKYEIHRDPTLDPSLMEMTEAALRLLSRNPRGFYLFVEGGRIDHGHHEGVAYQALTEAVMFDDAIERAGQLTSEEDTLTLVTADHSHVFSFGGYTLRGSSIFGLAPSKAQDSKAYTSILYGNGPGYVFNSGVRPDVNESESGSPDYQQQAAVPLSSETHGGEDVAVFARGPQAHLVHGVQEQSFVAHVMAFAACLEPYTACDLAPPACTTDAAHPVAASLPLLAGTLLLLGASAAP
mIAP inh: mouse IAP inhibition. actives 0.2% (n = 330,000). inhibition, % at 10 µM. purified mouse IAP, CDP-Star luminescence, 30 min;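 active = inhibition of at least 40% at 10 µM in the primary screen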
mIAP act: mouse IAP activation | muIAP, CDP-Star luminescence, 30 min; hits give high values; 1 = vehicle-only enzyme signal, 0 = enzyme-free wells | activation factor at 10 µM | actives 0.24% (n = 330,000) | AID 2805;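 active = activation factor of at least 2 at 20 µM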
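System: mouse IAP enzyme. Reagent: CDP-Star chemiluminescent phosphatase substrate. Benchmarks: DMSO wells, no-enzyme wells. Times: 30 min enzyme-substrate-compound incubation at room temperature. Detection: luminescence from enzymatic CDP-Star hydrolysis. Doses: test compounds delivered from DMSO solution.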
hIAP act: human IAP activation | actives 0.16% (n = 330,000) | AID 2524 | activation factor at 10 µM | purified human IAP, CDP-Star luminescence, 30 min; hits give high values; 1 = vehicle-only enzyme, 0 = enzyme-free background;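 active = activation factor of the enzyme at least 2-fold when tested at 20 µM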
bIAP act: increases bovine intestinal alkaline phosphatase activity; purified bovine IAP, CDP-star luminescence, 30 min; hits give high values; fold of DMSO-control signal, blank-subtracted; activation factor at 20 µM; actives 0.17% (n = 200,000); AID 1016;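 active = activation factor of 2 or more at 20 µM, a signal rise over negative controls twice the positive control's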
bIAP inh: blocks bovine intestinal alkaline phosphatase activity; purified bovine IAP, CDP-star luminescence, 30 min; inhibition, % at 20 µM; 190,000 tested, under 10 active;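 active = over 50% inhibition of intestinal alkaline phosphatase at 20 µM in the single-dose screen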
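Assay system – bovine IAP enzyme · Quantity – bovine IAP at 1/65,000,000 final dilution · Detection – CDP-star luminescence signal · Times – 30 min reaction at room temperature · Also added – CDP-star substrate at 30 µM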
hIAP act conf: human IAP activation confirmation | shares compounds with hIAP act | activation (%Activity, negative = activation), % at 8.3 µM | purified IAP, CDP-Star luminescence, 30 min; hits give low values | actives 10% (n = 880);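 active = at least twofold enzyme activation in any of six single-dose repeats, which the averaged readout prints as negative percent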
Of the large screens only hits and unclear results are named; the others gave an inactive call (follow-up assays come after a bar, where shown).

COC(=O)c1ccc(NC(=O)C2CC3CCC2C3)cc1 (centres undefined)	none (no result: bIAP act, bIAP inh)
Cc1cc(Br)ccc1SCC(=O)OC/C(O)=C(\C#N)c1nc2ccccc2[nH]1	hIAP act 2.4 (no result: bIAP act, bIAP inh) | hIAP act conf -67
CCOc1cc(C(=O)Nc2ccc(S(=O)(=O)N3CCCCC3)cc2)ccc1OCC(=O)N1CCOCC1	none (no result: bIAP act, bIAP inh)
Cn1ccnc1SCc1ccc(Cl)cc1Cl	hIAP act 2.2 (no result: bIAP act, bIAP inh) | hIAP act conf inactive
CCOc1ccccc1NC(=O)CCNS(=O)(=O)c1ccc2[nH]c(=O)oc2c1	none (no result: bIAP act, bIAP inh)
CCc1ccc(NC(=O)C2CCCN(S(=O)(=O)c3ccc4c(c3)CC(C)N4C(C)=O)C2)cc1 (centres undefined)	none (no result: bIAP act, bIAP inh)
Cc1ccc2nc(SCC(=O)Nc3ccc4c(c3)OCO4)nc(=O)n2c1	none (no result: bIAP act, bIAP inh)
O=C1CC(c2ccccc2)Oc2cc(O)cc(O)c21 (centres undefined)	none (no result: bIAP act, bIAP inh)
COc1ccccc1OC(=O)c1cc2ccccc2oc1=O	none (no result: bIAP act, bIAP inh)
COc1ccc(C(=O)Nc2nc(C)cs2)cc1S(=O)(=O)N1CCCC1	none
CCN(CC)c1ccc(S(=O)(=O)N2CCOCC2)cc1NC(=O)CNCc1ccccc1	none (no result: bIAP act, bIAP inh)
CC1CCc2c(cnc3ncnn23)C1 (centres undefined)	none (no result: bIAP act, bIAP inh)
C[C@H](CO)N1C[C@H](C)[C@@H](CN(C)S(=O)(=O)c2cccs2)Oc2c(NC(=O)Nc3ccc4c(c3)OCO4)cccc2C1=O	none (no result: bIAP act, bIAP inh)
CC(C)Oc1ccc(CNC(=S)Nc2ccccc2)cc1Cl	none (no result: bIAP act, bIAP inh)
COc1ccc(-n2ccn(CC(=O)Nc3ccc(OC)cc3OC)c(=O)c2=O)cc1	hIAP inh 44 (no result: bIAP act, bIAP inh) | hIAP act conf inactive
CN(C)/C=N/C(=S)Nc1ccc(Cl)cc1Cl	none
COc1ccc(C(=O)CCC(C)(C)[N+](=O)[O-])cc1OC	none
Cc1oc2c(CN3CCCC(C)C3)c(O)ccc2c(=O)c1-c1ccccc1 (centres undefined)	none (no result: bIAP act, bIAP inh)
COC(=O)N/N=C/c1ccc([N+](=O)[O-])o1	none
c1ccc(Cn2nnnc2CN2CCN(Cc3ccc4c(c3)OCO4)CC2)cc1	none
CCOC(=O)C1=C(C)N=c2s/c(=C\c3ccc(O)c([N+](=O)[O-])c3)c(=O)n2C1c1ccccc1OC (centres undefined)	none (no result: bIAP act, bIAP inh)
COc1ccc(CN(CCNC(=O)CCCCC(=O)NCCN(Cc2ccc(OC)cc2)C(C)C)C(C)C)cc1	hIAP inh 41 (no result: bIAP act, bIAP inh) | hIAP act conf inactive
O=C(NN1C(=O)/C(=C/c2ccc(O)c([N+](=O)[O-])c2)SC1=S)c1ccccc1Cl	hIAP inh 35 | hIAP act conf inactive
Cc1nc2c3cnn(-c4ccccc4)c3ncn2n1	hIAP inh 73 | hIAP act conf inactive
N#C/C(=C(\O)c1ccco1)c1ccccn1	hIAP act 2.1 | hIAP act conf inactive
Cc1onc(-c2ccccc2)c1CNC(=O)Nc1ccc(F)cc1F	none (no result: bIAP act, bIAP inh)
Cc1ccc(NC(=S)NNC(=O)c2ccccc2O)c(C)c1	hIAP act 2.3 | hIAP act conf inactive
CC(=O)c1cc(C#N)c(N2CCOCC2)nc1C	none
O=C(CSc1nnc(NC(=O)c2ccc(S(=O)(=O)N3CCOCC3)cc2)s1)Nc1ccccc1C(F)(F)F	hIAP inh 87 | hIAP act conf inactive
COc1ccc(NC(=O)C2CCCN2C(=O)NC2CCCCC2)c(OC)c1 (centres undefined)	none (no result: bIAP act, bIAP inh)
CCS(=O)(=O)Nc1cc2c3c(c1)CCC(=O)N3CCC2	hIAP inh 37 (no result: bIAP act, bIAP inh) | hIAP act conf inactive
O=C(O)c1cccc(S(=O)(=O)N2CCC(n3nnc4cc(C(F)(F)F)ccc43)CC2)c1	none (no result: bIAP act, bIAP inh)
CCc1ccc(-c2cc(C(=O)N/N=C/c3ccco3)[nH]n2)cc1	none
CCOc1ccc(CC(=O)NNC(=S)NCCc2ccccc2)cc1	hIAP act 2 | hIAP act conf inactive
O=C(NN1C(=O)/C(=C/c2ccc(O)cc2)SC1=S)c1cccc(O)c1	hIAP inh 37 (no result: bIAP act, bIAP inh) | hIAP act conf inactive
O=C(N/N=C/c1ccco1)c1cc(-c2ccc3ccccc3c2)n[nH]1	hIAP act 2.1 | hIAP act conf inactive
CCOC(=O)CN1NC2(CCCCCCC2)NC1=S	none (no result: bIAP act, bIAP inh)
Cc1ccc(/C=N/NC(=O)c2cc(-c3ccc(C)o3)[nH]n2)cc1	hIAP act 2.1 (no result: bIAP act, bIAP inh) | hIAP act conf inactive
O=C(c1ccco1)N(Cc1ccc(Cl)cc1)Cc1ccco1	hIAP inh 38 (no result: bIAP act, bIAP inh) | hIAP act conf inactive
O=C(CC(=O)c1ccccc1)Nc1ccccn1	hIAP inh 42 (no result: bIAP act, bIAP inh) | hIAP act conf inactive
CCOC(=O)Cc1csc(NC(=O)CN2C(=O)c3ccccc3S2(=O)=O)n1	hIAP act 2.1 | hIAP act conf inactive
O=C1C2C3C=CC(C3)C2C(=O)N1c1n[nH]c(-c2cccnc2)n1 (centres undefined)	hIAP inh 66 | hIAP act conf -82
C/C(=N\NC(=O)c1c(Cl)c(C)nn1C)c1cccc(NC(=O)C2CCCC2)c1	none (no result: bIAP act, bIAP inh)
Cc1ccc(S(=O)(=O)NCC(=O)N/N=C/c2ccccc2O)cc1	hIAP act 2.2 | hIAP act conf inactive
COc1ccc(-c2nc(NC(=O)c3n[nH]c(=O)c4ccccc34)sc2C)cc1	hIAP act 2.1 | hIAP act conf inactive
CCOc1ccccc1N1CCN(C(=O)c2cc3cc(OC)ccc3[nH]2)CC1	none (no result: bIAP act, bIAP inh)
Nc1nnnn1/N=C/c1ccco1	none
c1ccc(-n2ncc3c2ncn2cnnc32)cc1	hIAP inh 82 (no result: bIAP inh) | hIAP act conf inactive
CCc1cccc(NC(=O)CCNS(=O)(=O)c2ccc3[nH]c(=O)oc3c2)c1	none (no result: bIAP act, bIAP inh)
COc1cccc(/C=N/Nc2nc(-c3cccnc3)nc3ccccc23)c1	hIAP inh 58 (no result: bIAP act, bIAP inh) | hIAP act conf inactive
O=C(O)C1C2CCC(O2)C1C(=O)Nc1cnn(Cc2ccccc2)c1 (centres undefined)	none
CN1C(=O)C(=O)/C(=C(/O)c2ccc(Br)cc2)C1c1ccc(Cl)cc1 (centres undefined)	hIAP inh 41 (no result: bIAP act, bIAP inh) | hIAP act conf inactive
CN(c1cccc(NC(=O)CN(c2ccc(Cl)c(Cl)c2)S(=O)(=O)c2ccccc2)c1)S(C)(=O)=O	none
COc1ccc(C)cc1NC(=S)NNC(=O)c1ccccc1Cl	hIAP act 2.1 | hIAP act conf inactive
O=C(N/N=C/c1ccccc1O)C(=O)Nc1ccccn1	hIAP act 2 | hIAP act conf inactive
Cc1ccc(-n2c(Cc3ccccc3)nnc2SCC(=O)NNC(=O)Cc2ccccc2)cc1	hIAP act 2 | hIAP act conf inactive
COc1ccc(S(=O)(=O)NNC(=O)C(=O)NNc2ccccn2)cc1	hIAP act 3 (no result: bIAP act, bIAP inh) | hIAP act conf inactive
CCc1cc(-c2n[nH]c(C)c2-c2nc3ccccc3s2)c(O)cc1OCC(=O)NN	hIAP act 2.3, bIAP act 2 | hIAP act conf inactive
COc1cccc2c1cc1c(=O)n(CC(=O)NCCCN3CCN(C)CC3)nc(C)n12	hIAP inh 43 (no result: bIAP act, bIAP inh) | hIAP act conf inactive
Cc1cccc(NC(=O)CSCC(=O)Nc2sccc2C#N)c1	none (no result: bIAP act, bIAP inh)
O=C(N/N=C/c1ccccn1)c1cc(-c2ccc3ccccc3c2)n[nH]1	hIAP act 2.2 | hIAP act conf inactive
